# From PubChem
# Only some compounds are listed: those with a hit (about 2.7% of all), similar ones and a draw of the others.
# MsrA inh: bovine MsrA inhibition | actives 0.75% (n = 360,000) | inhibition, % at 15.5 µM | purified bovine MsrA, absorbance read-out; in the data active means inhibition above about 4.5%;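 further: 0% = vehicle wells with enzyme and 100% = reference inhibitor wells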
# NR1D1 modulator: modulators of human Rev-erb alpha DNA binding; actives 0.79% (n = 370,000); AID 1259318; activity, % at 10 µM; P20393; Rev-erbα–FITC-DNA binding, fluorescence polarization, 90 min;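 active means activity above about 14%, limit read from the data; passing the limit was not always enough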;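 further: 0% = DMSO wells with 35 nM protein and 100% = DMSO wells with 750 nM protein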
# Target sequence (P20393 whole entry, looked up): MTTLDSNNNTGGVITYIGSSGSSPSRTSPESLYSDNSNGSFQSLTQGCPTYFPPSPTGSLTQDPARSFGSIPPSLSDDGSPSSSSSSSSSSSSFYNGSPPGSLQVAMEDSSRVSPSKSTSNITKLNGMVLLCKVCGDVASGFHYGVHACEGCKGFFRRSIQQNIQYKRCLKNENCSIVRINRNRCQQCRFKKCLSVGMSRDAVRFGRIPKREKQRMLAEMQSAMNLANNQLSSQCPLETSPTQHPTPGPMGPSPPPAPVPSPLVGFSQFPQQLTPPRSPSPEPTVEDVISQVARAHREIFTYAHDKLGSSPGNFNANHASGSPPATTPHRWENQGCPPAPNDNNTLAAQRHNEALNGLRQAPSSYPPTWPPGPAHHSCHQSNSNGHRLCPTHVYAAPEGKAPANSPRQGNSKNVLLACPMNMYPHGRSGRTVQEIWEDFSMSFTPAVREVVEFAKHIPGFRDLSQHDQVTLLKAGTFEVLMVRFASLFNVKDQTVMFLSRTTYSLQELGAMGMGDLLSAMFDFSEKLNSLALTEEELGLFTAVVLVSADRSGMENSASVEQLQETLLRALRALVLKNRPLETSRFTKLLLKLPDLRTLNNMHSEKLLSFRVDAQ
# ASAP1 GAP inh: blocks human ASAP1-stimulated Arf1 GTP hydrolysis; Q9ULH1; GDP FP detection; inhibition, % at 16.5 µM; actives 0.19% (n = 360,000); AID 624377; in the data active means inhibition above about 25%;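 further: 0% = vehicle with enzyme and substrate and 100% = no enzyme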
# ARFGAP1 inh: inhibits rat ARF GTPase activating protein 1; inhibition, % at 16.5 µM; actives 0.26% (n = 360,000); Arfgap1-stimulated ARF1 GTP hydrolysis, GDP FP detection; AID 651572;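 active means inhibition above a per-plate limit, mean inhibition of low control wells plus 3 SD, cut at about 25% in these data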;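 further: 0% = DMSO wells with enzyme and 100% = wells lacking Arfgap1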
#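 Repeats: one replicate per compound; assay system: rat Arfgap1 catalytic domain, aa 1-136; times: enzyme reaction 120 min at 25 °C after 20 min preincubation; detection: FP of antibody-bound GDP Alexa 633 tracer, ex 620/em 688 nm; benchmarks: high control wells lacking Arfgap1, low control full reaction with DMSO; reagent: human ARF1(Δ1-17)-GTP substrate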
# bovine MsrA act: activators of bovine methionine sulfoxide reductase A | actives 0.3% (n = 360,000) | activation, % at 10.6 µM | purified bovine MsrA, absorbance read-out; in the data active means activation above about 7.5%;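 further: 0% = vehicle and 100% = reference activator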
# sPLA2-III inh: Blocks human group III sPLA2 activity; inhibition, % at 12.2 µM; Q9NZ20; QFRET BODIPY PC-A2 liposome hydrolysis, fluorescence; actives 0.56% (n = 370,000);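 active means inhibition above mean plus 3 SD of compounds lying within the high and low control bounds, cut at about 19% in these data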;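 further: 0% = median of test compound wells and 100% = no enzyme DMSO wells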
# sPLA2 confirm: human GIII-sPLA2 inhibition, confirmation | shares compounds with sPLA2-III inh | recombinant hGIII-sPLA2, BODIPY PC-A2 QFRET fluorescence | inhibition, % at 12.2 µM | actives 34% (n = 2,000) | AID 743280;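 active means mean inhibition across triplicates above the hit cutoff set in the earlier primary screen, cut at about 19% in these data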;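 further: 0% = enzyme with DMSO and 100% = DMSO wells lacking enzyme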
# BODIPY interf: optically interferes with 535nm fluorescence in sPLA2 counter-screen; inhibition, % at 12.2 µM; shares compounds with sPLA2-III inh; BODIPY FL product fluorescence interference, QFRET; actives 8.5% (n = 2,000);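 active means average inhibition above the solvent-only control mean plus 3 SD, cut at about 6% in these data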;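 further: 0% = DMSO with substrate plus product and 100% = DMSO with substrate alone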
# BODIPY interf DR: interferes with 535nm fluorescence in dose response counter-screen. BODIPY FL product fluorescence interference, cell-free. IC50, µM. 240 tested, under 10 active. shares compounds with sPLA2-III inh. AID 743455;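 active means IC50 at or below 10 µM; inactive means IC50 above 10 µM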
# * hit, by the source's call; . = no result shown.
SMILES,MsrA inh,NR1D1 modulator,ASAP1 GAP inh,ARFGAP1 inh,bovine MsrA act,sPLA2-III inh,sPLA2 confirm,BODIPY interf,others
CC(C)(C)OC(=O)N1CCC[C@H]1C(=O)N1CCC[C@H]1C(=O)NCc1ccncc1,1,2,13,-2,-3,6,.,.,
CC(C)(C)c1csc(NNC(=O)c2ccc(Cl)cc2)n1,-1,2,-11,9,3,34*,45*,4,BODIPY interf DR=>122
Clc1ccc(OCCCN2CCCCC2)c(Br)c1,0,-2,8,7,-4,22*,-1,-26,
CCOC(=O)C1(Cc2ccccc2)CCN(Cc2ccc(C(F)(F)F)cc2)CC1,.,0,.,.,.,6,.,.,
COc1ccc(-c2sc3ccccc3c2/C=C/c2ccc(N)cc2)cc1,3,-7,9,6,-5,22*,28*,13*,
O=C(NC(=S)Nn1cnnc1)c1cccc(Br)c1,0,-5,9,11,-5,22*,4,-2,
O=C(NC(=S)NNC(=O)c1ccccc1O)c1ccco1,2,6,5,3,-1,28*,19,-5,
CCN(CC)C(=O)c1ccc2sc([C@H]3C[C@H](O)[C@@H](CO)O3)nc2c1,1,-3,-7,10,-3,22*,4,-6,
C=CCn1c(C)cc(-c2csc(NCC)n2)c1C,0,-1,13,15,-2,-4,.,.,
O=C1S/C(=C\C=C\c2ccco2)C(=O)N1c1ccccc1,1,-18,5,5,3,28*,2,-2,
O=C(Nc1nc2c(Br)cccc2s1)c1ccc2c(c1)OCCO2,.,-2,.,.,.,-13,.,.,
COc1ccc(C(=O)NC(=S)NNC(=O)c2ccco2)cc1,1,7,11,3,0,19*,29*,-2,BODIPY interf DR=>122
O=C(Nc1ccc(Cl)cc1C(=O)N1CCOCC1)c1ccco1,0,-7,-2,12,-4,20*,2,-4,
CC(O)CNc1ccc(-c2n[nH]c(=O)c3ccccc23)cc1[N+](=O)[O-] (stereo not drawn),-1,14,-15,0,-10,1,.,.,
CCc1nc2c(OCC(=O)c3ccc(F)cc3)cccn2c1N(C)C(=O)c1cccs1,-1,-1,16,3,-11,-26,.,.,
CCOC(=O)[C@]12CCCC=C1N(CCc1ccc(OC)c(OC)c1)C(=O)[C@H](CC(=O)N1CCCC1)C2,1,-10,-1,-10,.,3,.,.,
Cc1cc(C)c(NC(=O)CSc2nc3ncc(Cl)cc3[nH]2)c(C)c1,0,11,13,-5,-5,-9,.,.,
S=C1SC2(CCCCCC2)NC2=C1CCCCC2,1,-4,8,3,-2,19*,25*,3,
COc1ccc(C[C@H]2CN3C(=NC[C@@H]3C(C)C)N2C[C@H](C)NC(=O)c2ccc(C)c(Br)c2)cc1,1,3,13,-2,-2,1,.,.,
C=CC[C@@]1(c2ccccc2)Oc2ccccc2-c2nc3ccccc3nc21,.,7,.,.,.,-1,.,.,
CC1(C)C=Cc2ccc(O)c(C(=O)/C=C/c3ccccc3)c2O1,.,-1,.,.,.,4,.,.,
OC[C@@H](O)[C@H](O)C(/C=N/Nc1ccccc1)=N\Nc1ccccc1,2,0,3,5,0,20*,23*,3,
Fc1ccc(-n2c(-c3cc(C4CC4)[nH]n3)n[nH]c2=S)cc1Cl,1,-1,-10,-7,-5,28*,23*,1,
Oc1ccc(Br)cc1/C=N/NC(=S)NCCc1ccccc1,0,8,3,1,-2,26*,24*,5,
O=c1c(-c2ccco2)nc2ccccc2n1C(c1ccccn1)c1nc2ccccc2[nH]1 (stereo not drawn),3,-7,-4,-2,.,23*,5,-1,
SMILES,MsrA inh,NR1D1 modulator,ASAP1 GAP inh,ARFGAP1 inh,bovine MsrA act,sPLA2-III inh,sPLA2 confirm,BODIPY interf,others
COc1ccc(-c2c(C)nc3c(-c4ccc(F)cc4)cnn3c2N)cc1,0,6,-4,4,-1,19*,2,-7,
COc1ccc(CN2C(=O)[C@]3(NCCc4c3[nH]c3ccc(OC)cc43)c3cc(F)ccc32)cc1,.,-6,.,.,.,-16,.,.,
O=C(NC1C2CCCC1CN(C1CC1)C2)c1ccc(Cl)cc1 (stereo not drawn),1,2,0,-11,-2,20*,19,-6,
CCc1ccc(OCCNc2cc(N3CCNC(C)C3)ccc2[N+](=O)[O-])cc1 (stereo not drawn),2,-3,2,8,1,26*,18,-28,
CN(C)C=Nc1ccc(Cn2cnc3nc4ccc(Cl)cc4cc3c2=O)cc1,.,0,.,.,.,3,.,.,
COC(=O)[C@]12C[C@H](CC(=O)NCCCN3CCCC3=O)C(=O)N(Cc3cccc4ccccc34)C1=C[C@H](C(C)(C)C)O[C@@H]2C,.,3,.,.,.,-7,.,.,
NC(=O)c1sc2nc3c(c(-c4ccco4)c2c1N)CCCC3,1,-1,6,15,-2,20*,-1,-11,
CC(=O)Nc1ccccc1NC(=O)c1cccc2ccccc12,0,4,-2,-2,-2,22*,-1,-3,
CC(C)C[C@@H]1COc2cc(NC3CC3)ccc2S(=O)(=O)N1,2,-5,0,1,.,17,.,.,
COC(=O)c1cccc(/C=N/NC(N)=S)c1O,4,-1,-16,-11,-5,21*,20*,-1,
CCC(=O)NC(=S)Nc1ccc(-c2nc3ccc(C)cc3s2)cc1,0,3,-3,-3,-3,19*,0,-8,
O=[N+]([O-])c1ccccc1/C=N/n1c(-c2cccnc2)n[nH]c1=S,1,0,-4,1,-11,13,.,.,
COc1cc(Sc2ccc(C)cc2)c(OC)cc1N,1,-1,-1,-7,-1,22*,38*,9.1*,
CN(C)C(=O)NCCCC#Cc1ccccc1,.,8,.,.,.,8,.,.,
Oc1ccc2c(c1)c1c3n2CCNC3CCC1 (stereo not drawn),.,.,.,.,-5,.,.,.,
N#Cc1c(SCC(N)=O)nsc1SCc1ccc(Cl)cc1,0,-4,3,4,-1,30*,9,-10,
CC(C)C(=O)Nc1ncc(C(F)(F)F)cc1Cl,3,7,-2,2,3,2,.,.,
COCCn1c(SCC(=O)Nc2cc(C)nn2-c2ccccc2)nnc1-c1ccncc1,0,0,7,10,3,20*,4,-7,
Cn1c(=O)c2[nH]c(N=NN3CCCCC3)nc2n(C)c1=O,4,-5,3,9,-8,1,.,.,
COc1ccc(Cn2cc(COC(=O)NCCc3c[nH]c4ccccc34)nn2)cc1,.,-2,.,.,.,-75,.,.,
